The values below come from ChEMBL document CHEMBL1127661, “Synthesis of 2-methyl-(Z)-4-(phenylimino)naphth[2,3-d]oxazol-9-one , a monoimine quinone with selective cytotoxicity toward cancer cells” (1994).

Experiment [1] deals with Malme-3M. As to the kind of experiment: In vitro tumor cell growth inhibition was reported as the concentration that reduces MALME-3M melanoma cell growth to 50% of level at the start experiment. The format is functional. The conditions noted are these: Homo sapiens, read-out: Log LC50 (the source's name) (converted). The method in brief:
(§1)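 Tested in the NCI in vitro anticancer screen, which covers about 60 human cell lines from eight solid-tumour types and leukaemia. Values were read from dose-response curves as log molar concentration. The endpoint is the concentration that reduces cell growth to 50% of the level at the start of the experiment (LC50).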

Experiment [2] concerns T47D. Kind of experiment: In vitro tumor cell growth inhibition was reported as the concentration that reduces T-47D breast cancer cell growth to level at the start experiment. In kind it is functional, Homo sapiens. Put shortly: (§2)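 NCI in vitro screen covering about 60 human cell lines from eight solid tumour types and leukaemia. Results were derived from dose-response curves. TGI is the concentration that holds cell growth at the level present at the start of the experiment. Values are given as log molar concentration. The mean graph midpoint (MG-MID) is the average across all cell lines tested, with a range of TGI values.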

For experiment [3], the system named is Hs-578T. As to the kind of experiment: In vitro tumor cell growth inhibition was reported as the concentration that reduces HS 578T breast cancer cell growth to level at the start experiment. The format is functional, Homo sapiens. The method in brief: as §2
Experiment [4] deals with SK-MEL-5. Kind of experiment: In vitro tumor cell growth inhibition was reported as the concentration that reduces SK-MEL-5 melanoma cell growth to level at the start experiment. The format is functional, Homo sapiens. The method in brief:
as §2

The test system of experiment [5] is MDA-MB-435. As to the kind of experiment: In vitro tumor cell growth inhibition was reported as the concentration that reduces MDA-MB-435 breast cancer cell growth to level at the start experiment. In kind it is functional, Homo sapiens. Put shortly:
as §2

For experiment [6], the system named is Tumor Cell line. Kind of experiment: Concentration which reduces cell growth to level at the start of the experiment was reported as the mean graph medium for all the cell lines tested in vitro conditions. The format is functional, Homo sapiens. The method in brief: as §2
The test system of experiment [7] is MDA-MB-231. Kind of experiment: In vitro tumor cell growth inhibition was reported as the concentration that reduces MDA-MB-231/ATCC breast cancer cell growth to 50% of level at the start experiment.. As to conditions: Homo sapiens, read-out: Log LC50 (the source's name) (converted). In kind it is functional. The method in brief: as §1
For experiment [8], the system named is MCF7. Kind of experiment: In vitro tumor cell growth inhibition was reported as the concentration that reduces MCF-7 breast cancer cell growth to level at the start experiment. The format is functional, Homo sapiens. Put shortly:
as §2

Experiment [9] has as its system LOX IMVI. As to the kind of experiment: In vitro tumor cell growth inhibition was reported as the concentration that reduces LOXIMVI melanoma cell growth to level at the start experiment. In kind it is functional, Homo sapiens. Put shortly:
as §2

For experiment [10], the system named is MDA-N. As to the kind of experiment: In vitro tumor cell growth inhibition was reported as the concentration that reduces MDA-N breast cancer cell growth to level at the start experiment. The format is functional, Homo sapiens. The method in brief:
as §2

Experiment [11] relates to Hs-578T. Kind of experiment: In vitro tumor cell growth inhibition was reported as the concentration that reduces HS 578T breast cancer cell growth to 50% of level at the start experiment. The format is functional. The conditions noted are these: Homo sapiens, read-out: Log LC50 (the source's name) (converted). The method in brief: as §1
Experiment [12] has as its system SK-MEL-2. Kind of experiment: In vitro tumor cell growth inhibition was reported as the concentration that reduces SK-MEL-2 melanoma cell growth to 50% of level at the start experiment. In kind it is functional. As to conditions: Homo sapiens, read-out: Log LC50 (the source's name) (converted). The method in brief:
as §1

In experiment [13] the test system is MCF7. As to the kind of experiment: In vitro tumor cell growth inhibition was reported as the concentration that reduces MCF-7 breast cancer cell growth to 50% of level at the start experiment. The format is functional. The conditions noted are these: Homo sapiens, read-out: Log LC50 (the source's name) (converted). The method in brief: as §1
Experiment [14] concerns SK-MEL-5. Kind of experiment: In vitro tumor cell growth inhibition was reported as the concentration that reduces SK-MEL-5 melanoma cell growth to 50% of level at the start experiment. As to conditions: Homo sapiens, read-out: Log LC50 (the source's name) (converted). The format is functional. The method in brief:
as §1

Experiment [15] concerns MDA-MB-231. As to the kind of experiment: In vitro tumor cell growth inhibition was reported as the concentration that reduces MDA-MB-231/ATCC breast cancer cell growth to level at the start experiment. In kind it is functional, Homo sapiens. The method in brief:
as §2

For experiment [16], the system named is BT-549. As to the kind of experiment: In vitro tumor cell growth inhibition was reported as the concentration that reduces BT-549 breast cancer cell growth to 50% of level at the start experiment. The format is functional. As to conditions: Homo sapiens, read-out: Log LC50 (the source's name) (converted). The method in brief:
as §1

Experiment [17] concerns MDA-N. Kind of experiment: In vitro tumor cell growth inhibition was reported as the concentration that reduces MDA-N breast cancer cell growth to 50% of level at the start experiment. The format is functional. As to conditions: Homo sapiens, read-out: Log LC50 (the source's name) (converted). The method in brief:
as §1

Experiment [18] deals with SK-MEL-2. As to the kind of experiment: In vitro tumor cell growth inhibition was reported as the concentration that reduces SK-MEL-2 melanoma cell growth to level at the start experiment. The format is functional, Homo sapiens. Put shortly:
as §2

In experiment [19] the test system is BT-549. As to the kind of experiment: In vitro tumor cell growth inhibition was reported as the concentration that reduces BT-549 breast cancer cell growth to level at the start experiment. The format is functional, Homo sapiens. The method in brief:
as §2

Experiment [20] concerns MDA-MB-435. Kind of experiment: In vitro tumor cell growth inhibition was reported as the concentration that reduces MDA-MB-435 breast cancer cell growth to 50% of level at the start experiment. In kind it is functional. The conditions noted are these: Homo sapiens, read-out: Log LC50 (the source's name) (converted). The method in brief:
as §1

In experiment [21] the test system is T47D. As to the kind of experiment: In vitro tumor cell growth inhibition was reported as the concentration that reduces T-47D breast cancer cell growth to 50% of level at the start experiment. As to conditions: Homo sapiens, read-out: Log LC50 (the source's name) (converted). The format is functional. The method in brief:
as §1

The subject of experiment [22] is Tumor Cell line. As to the kind of experiment: In vitro inhibition of cell growth. In kind it is functional, Homo sapiens.
Experiment [23] concerns M14. Kind of experiment: In vitro tumor cell growth inhibition was reported as the concentration that reduces M14 melanoma cell growth to 50% of level at the start experiment. The format is functional. The conditions noted are these: Homo sapiens, read-out: Log LC50 (the source's name) (converted). Put shortly: as §1
The test system of experiment [24] is Malme-3M. As to the kind of experiment: In vitro tumor cell growth inhibition was reported as the concentration that reduces MALME-3M melanoma cell growth to level at the start experiment. In kind it is functional, Homo sapiens. The method in brief: as §2
In experiment [25] the test system is M14. Kind of experiment: In vitro tumor cell growth inhibition was reported as the concentration that reduces M14 melanoma cell growth to level at the start experiment. The format is functional, Homo sapiens. The method in brief:
as §2

In experiment [26] the test system is LOX IMVI. Kind of experiment: In vitro tumor cell growth inhibition was reported as the concentration that reduces LOXIMVI melanoma cell growth to 50% of level at the start experiment. The conditions noted are these: Homo sapiens, read-out: Log LC50 (the source's name) (converted). The format is functional. The method in brief: as §1

`Cc1nc2c(o1)C(=O)c1ccccc1/C2=N/c1ccccc1`: the CC50 in [1] was 5.01 µM; in [7] it was > 100 µM; in [11], > 100 µM; in [12], 6.31 µM; in experiment [13], > 100 µM; in experiment [14], 5.01 µM. In addition, the CC50 is 6.31 µM in experiment [16]; 3.16 µM in experiment [17]; 3.16 µM in experiment [20]; > 100 µM in [21]; 3.98 µM in experiment [23]; 6.31 µM in [26]. The Log concentration in experiment [2] is listed as -5.1; in experiment [3], -5.3; in [4] it was -5.6; in [5], -6; in [6] it was -5.13; in [8], -5.3. Besides, the Log concentration in experiment [9] was -5.6; in [10], -6; in experiment [15], -4.7; in [18] it was -5.6; in experiment [19] it was -5.5; in experiment [24] it was -5.6. Further, the Log concentration in experiment [25] is -5.9. The compound further gave a Range in [22] of 2.02.

Regarding `Cc1nc2c(o1)/C(=N\c1ccccc1)c1ccccc1C2=O`, the Log concentration in experiment [6] is recorded as -4.62. In experiment [22], this compound returned a Range of 1.44.

On to `Cc1nc2c(o1)/C(=N\c1ccccc1)c1ccccc1/C2=N/c1ccccc1`, for which the Log concentration in experiment [6] is on record as -4.02. In [22], this compound returned a Range of 0.49.
